For series [1], the system named is MS2 coat protein. The series is described as follows: apparent Kd, MS2 coat protein; higher = weaker binding; RNA-MaP array; tryptophan 2.4 mM where present. In short, it runs like this: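 Binding was read on Illumina sequencing-chip clusters where stalled E. coli RNA polymerase had transcribed each design. A titration of SNAP-549-labelled MS2 coat protein began at 0.7 or 1.5 nM and doubled to 3 µM, once without ligand and once with constant ligand, in 100 mM Tris-HCl pH 7.5, 80 mM KCl, 4 mM MgCl2, BSA, DTT, yeast tRNA and Tween-20. The apparent Kd is the median of filtered per-cluster binding-curve fits, based on green signal normalised to red-channel RNA signal and control-cluster median Fmax.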

Series [2] concerns MS2 coat protein. The series is described as follows: apparent Kd, MS2 coat protein; higher = weaker binding; RNA-MaP array. In short, it runs like this: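 Fluorescently labeled MS2 coat protein, from 1.5 nM to 3 μM, was incubated at room temperature with designed RNAs transcribed on an Illumina sequencing chip from sequenced DNA templates. Times ran from 0.8–1.5 h at the lowest concentrations to 10–20 min at the highest, in Tris-HCl pH 7.5 buffer with KCl, MgCl2, BSA, DTT, tRNA and Tween20, with or without input ligand. Each apparent Kd is the median of per-cluster binding-curve fits, and designs with fewer than 10 measured clusters were excluded.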

Where [3] appears, read: designed as: ON switch for tryptophan, no ligand.
Setting [4] is: ligand present: tryptophan, designed as: ON switch for tryptophan.
The mark [5] stands for this setting: designed as: OFF switch for tryptophan, no ligand.
[6] abbreviates: ligand present: tryptophan, designed as: OFF switch for tryptophan.
[7] abbreviates: designed as: OFF switch for flavin mononucleotide, no ligand.
Where [8] appears, read: ligand present: flavin mononucleotide, designed as: OFF switch for flavin mononucleotide.
Where [9] appears, read: designed as: ON switch for flavin mononucleotide, no ligand.
[10] abbreviates: ligand present: flavin mononucleotide, designed as: ON switch for flavin mononucleotide.

What is called apparent Kd is the concentration giving half-maximal binding under the conditions of the assay.

Regarding “ACAUGAGGAUCACCCAUGUGUGUAAAUCCUCGAGGACCGGUACGGCCGCCACUCGAUUGAGUGUAAGUUGAAUGUAACAUUCAAC”, the “apparent Kd” value in the series with MS2 coat protein [1] (setting [3]) is 96.2 nM; with MS2 coat protein [1] (setting [4]) it was 30.1 nM.

In the case of “UUCGUUGGCGAUCUGGGUUUACCAGAUCGGCGAGGACCGGUACGGCCGCCACUCGUGUUUUCUUUACAUGAGGAUCACCCAUGUU”, the figures for the “apparent Kd” value with MS2 coat protein [1] (setting [3]) and in the series on MS2 coat protein [1] (setting [4]) were 19.2 nM and 15.2 nM, respectively.

On to “GGAGUAGGAAACUAUUCCAAUCCUCGUGAACGAGGACCGGUACGGCCGCCACUCGAUAAAUAAAUACAUGAGGAUCACCCAUGUU”, for which the “apparent Kd” value with MS2 coat protein [1] (setting [5]) amounted to 68.8 nM; in the series on MS2 coat protein [1] (setting [6]), 118 nM.

For “AUUCAUGGAAACAUGACAUACAUAUCCGGUCGAGGACCGGUACGGCCGCCACUCGUUUGGAGGCACAUGAGGAUCACCCAUGUUA”, the “apparent Kd” value in the series with MS2 coat protein [1] (setting [3]) turned out to be 23.9 nM; in the series on MS2 coat protein [1] (setting [4]) it was 25.9 nM.

With “AAACAUGAGGAUCACCCAUGUAUGUUAUUACGAGGACCGGUACGGCCGCCACUCGAUAGAGUAGAAGUAAAUUGUAAUUCAUGUU”, the “apparent Kd” value was found to be 14.3 nM in the series on MS2 coat protein [1] (setting [5]) and 15.9 nM in the series on MS2 coat protein [1] (setting [6]).

Turning to “AAGGCUACGACCGAUACCAGUAGACGGCAUUCGUAGGAGAACAUGAGGAUCACCCAUGUCUACCCUUGGCAGCGGAAAAUACACU”, the “apparent Kd” value is 13.5 nM in the series on MS2 coat protein [2] (designed as: OFF switch for theophylline, no ligand) and 39.8 nM with MS2 coat protein [2] (ligand present: theophylline, designed as: OFF switch for theophylline).

Consider “CUAAAGGAUGAAGGAUAUUUGAGUGACACGCAGAAAGAAGGUCAAGCUUACAUGAGGAUCACCCAUGUGCGUGAGUGCAGGUGC”, for which the “apparent Kd” value turned out to be 14.4 nM in the series on MS2 coat protein [2] (setting [7]) and 13.3 nM in the series with MS2 coat protein [2] (setting [8]).

Take “CCAAUAUCUAUAGGAUAUCAAUGACCAAACUGAACAUGAGGAUCACCCAUGUAGUGAGUGACUUAUGAGAAGGAUAGACGUACC”: the entries for the “apparent Kd” value in the series on MS2 coat protein [2] (setting [9]) and in the series with MS2 coat protein [2] (setting [10]) were 104 nM and 22.9 nM, respectively.

For the sequence “UCAAUUGAGGUCAAGGAUAUCUAGAAACAGACAUGAGGAUCACCCAUGUGCACAGCAUAAACGAGAGAGAAGGUGAGGCAUAUUGA”, the “apparent Kd” value amounted to 42.7 nM in the series with MS2 coat protein [2] (setting [9]) and 26.5 nM in the series with MS2 coat protein [2] (setting [10]).

As to “AACGGUGCGCGAGGAUAUCACGUACCAAGAGGAUGAGAAGGCGCGCGUACAGGUUGGUGAACAUGAGGAUCACCCAUGUGGUAC”, the “apparent Kd” value with MS2 coat protein [2] (setting [7]) was 99.5 nM; in the series on MS2 coat protein [2] (setting [8]), 87.2 nM.

Regarding “CUUUAACAUGAGGAUCACCCAUGUCCGAUGAAUUUAGGAUAUCGCAUUGGUCGUAUGAGGCGAGAAGGAAAUUGUC”, the figures for the “apparent Kd” value in the series with MS2 coat protein [2] (setting [9]) and in the series with MS2 coat protein [2] (setting [10]) were 28.4 nM and 12.8 nM, respectively.

As for “ACCCGAGAUACAGGAUAUGCGUCCGCGUGAGCCAUGGUUAAAGCACAUGAGGAUCACCCAUGUUGGCAGAAGGGAAUCUCAUGA”, the “apparent Kd” value in the series with MS2 coat protein [2] (setting [7]) is 53.7 nM; in the series with MS2 coat protein [2] (setting [8]) it was 19.3 nM.

For the sequence “UAGAGCUCGCAAGGAUAUAACGCACAGAAACAUGAGGAUCACCCAUGUGGAAAGGAUCAACGUCGUUAGAAGGUGCAGAAAUAU”, the “apparent Kd” value with MS2 coat protein [2] (setting [9]) was found to be 47.4 nM; in the series on MS2 coat protein [2] (setting [10]) it was 22 nM.

Take “UCGUUGCCAUGAGGAUAUCGUGUCAAGACAGGCAAGUGACCGUACAUGAGGAUCACCCAUGUAAACGAGAAGGCAUAGUCAUGG”: the “apparent Kd” value with MS2 coat protein [2] (setting [7]) is 17 nM; in the series with MS2 coat protein [2] (setting [8]), 13.9 nM.

Consider “GCUCCGCUAGCAGGAUAUGUAGGGGGAUUAUUGAUUGGGCGUAACAUGAGGAUCACCCAUGUUCCACAGAAGGGCUGGAGAAGA”, for which the “apparent Kd” value in the series on MS2 coat protein [2] (setting [7]) was found to be 107 nM; with MS2 coat protein [2] (setting [8]) it was 68.3 nM.

Regarding “ACUGAGUAAGGAUAUCCAUCAUACUAACGACGCGGAAAGAAGGAGAAGGUACAUGAGGAUCACCCAUGUGAAAA”, the “apparent Kd” value in the series with MS2 coat protein [2] (setting [7]) was determined as 12.3 nM; in the series with MS2 coat protein [2] (setting [8]), 11.1 nM.

Regarding “GUCAUCUGUUUAGGAUAUGCGGUAGACACCGGGCGAGAAACAUGAGGAUCACCCAUGUUCGGAUUGCAGAAGGAAACGGCAAUA”, the “apparent Kd” value in the series on MS2 coat protein [2] (setting [9]) came out at 13.6 nM; in the series on MS2 coat protein [2] (setting [10]), 17 nM.

Consider “UUACAGAAAGGAUAUACAUGAGGAUCACCCAUGUAGUAUGAGUUGGUGAGAGUUCGUGGUAGAAGGUUCCGCAA”, for which the “apparent Kd” value with MS2 coat protein [2] (setting [7]) is 53 nM; with MS2 coat protein [2] (setting [8]), 55.2 nM.

With “CCCGUAAAGGCGGCCGCCACUGUAUGACAUGAGGAUCACCCAUGUAGGGAAAAUGCGAUGGUCGUCAGGACCGGGCCUCUGGCAU”, the “apparent Kd” value with MS2 coat protein [2] (setting [5]) is 23.1 nM; in the series with MS2 coat protein [2] (setting [6]) it was 23.8 nM.

In the case of “AACCACAUGAGGAUCACCCAUGUGACCGCUCGAGGACCGGUACGGCCGCCACUCGUGGAGGGACUUAUGCGUUAUCCGGGUAAAU”, the “apparent Kd” value with MS2 coat protein [2] (setting [3]) worked out at 19.4 nM; with MS2 coat protein [2] (setting [4]), 22.6 nM.

In the case of “UUAGGUUAUAAAGUGACAUGAGGAUCACCCAUGUGCUCACAGAGAAGGUUAUACCUACAGGCUAUAAAGGAUAUCUCCUAAAUU”, the “apparent Kd” value in the series with MS2 coat protein [2] (setting [7]) is 12.3 nM; with MS2 coat protein [2] (setting [8]) it was 8.73 nM.

“GGCGCUACGCCGGUACAUGAGGAUCACCCAUGUCCAUAUGUAAGAAGGUCUGGCGGGACGACAAAGAAGGAUAUUACAGAUUGC”: the entries for the “apparent Kd” value in the series on MS2 coat protein [2] (setting [9]) and in the series on MS2 coat protein [2] (setting [10]) were 33.7 nM and 24.9 nM, respectively.

The values above are taken from the EternaBench riboswitch data.
